From PubChem BioAssay
Shown are actives, neighbours in structure and some others; about 3.6% of the full set was active somewhere.
ZTA DNA inh = counter-screen for EBNA-1 inhibitors: inhibitors of Epstein-Barr virus ZTA; inhibition, % at 11 µM; ZTA-DNA binding, fluorescence polarization; P03206; 320,000 tested, 0.15% active; in the data active = inhibition above about 33%
Target sequence (P03206 whole entry, looked up): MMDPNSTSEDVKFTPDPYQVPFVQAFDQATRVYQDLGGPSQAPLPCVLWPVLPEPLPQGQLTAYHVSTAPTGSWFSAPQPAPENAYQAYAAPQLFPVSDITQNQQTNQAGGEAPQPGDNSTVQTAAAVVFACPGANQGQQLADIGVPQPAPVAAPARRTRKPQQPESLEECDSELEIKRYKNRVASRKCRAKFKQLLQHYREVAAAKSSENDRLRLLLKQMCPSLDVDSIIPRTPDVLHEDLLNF
NS3 helicase inh = inhibitors of Hepatitis C virus NS3 helicase; NS3 helicase DNA unwinding, Cy5 molecular beacon fluorescence; 290,000 tested, 0.56% active; AID 1800; inhibition, % at 10.9 µM;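 active = inhibition above the mean of all tested compounds plus 3 SD, set per campaign, cut at about 35% in these data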;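 also: 0% = DMSO wells and 100% = thioflavine S control wells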
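Assay system – hepatitis C virus NS3 helicase domain fragment enzyme · Buffer or medium – MOPS pH 6.5, MgCl2, DTT, Tween20, BSA · Reagent – Cy5/quencher beacon DNA duplex and ATP to start · Compound – single 10.9 µM dose · Timing – 1 h at 25 °C · Technique – Cy5 beacon fluorescence read at start and 1 h · Measure – % inhibition of unwinding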
FGF22 binding = shifts melting point of recombinant human FGF22. Q9HCT0. activity (Tm shift, normalised), % at 9.99 µM. AID 651658. 340,000 tested, 1.5% active. recombinant FGF22 thermal shift, SYPRO orange fluorescence; percent of sucrose octasulfate shift, DMSO zero;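 active = mean Tm shift, scaled 0 neutral to 100 positive control, at about 1.3% or above, every replicate too, limit read from the data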
Target sequence (Q9HCT0 whole entry, looked up): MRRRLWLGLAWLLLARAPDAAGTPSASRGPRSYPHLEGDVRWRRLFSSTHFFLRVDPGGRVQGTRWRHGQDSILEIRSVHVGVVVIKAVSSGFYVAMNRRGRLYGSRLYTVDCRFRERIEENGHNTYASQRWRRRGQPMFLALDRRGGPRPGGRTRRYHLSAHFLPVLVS
FID counter = fluorescent intercalator displacement, NS3 helicase counter-screen. 290,000 tested, 0.17% active. AID 1845. inhibition, % at 7.9 µM. DNA fluorescent intercalator displacement, fluorescence; in the data active = inhibition above about 37%;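 also: 0% = vehicle and 100% = reference compound; higher means more ethidium bromide displaced from hairpin DNA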
NR3A LBD binder = NR3A (human) ligand-binding domain modulation; Tm shift relative to glycine control, % at 25 µM; 340,000 tested, 2.5% active; NR3A LBD differential scanning fluorimetry, Tm shift; 0% = protein alone, 100% = glycine-bound protein; AID 1259313;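 active = melting temperature shift of at least 10% of the positive control shift, at one fixed dose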
EBNA-1 inh = blocks EBNA-1 binding to DNA; EBNA-1 DNA binding, fluorescence polarization; inhibition, % at 14.8 µM; 300,000 tested, 0.34% active; AID 1950; in the data active = inhibition above about 28%
An asterisk follows results filed as active; nt = no result shown.

SMILES	ZTA DNA inh	NS3 helicase inh	FGF22 binding	FID counter	NR3A LBD binder	EBNA-1 inh
COC(=O)c1cccc(NC(=O)/C=C/c2ccc3c(c2)OCO3)c1	1	-14	nt	-14	16*	-2
COc1ccc(C(=O)NCCc2c[nH]c3ccccc23)cc1	-2	7	0	-5	10*	-5
NS(=O)(=O)c1ccc(NS(=O)(=O)c2ccc(NC(=O)c3ccc(-c4ccccc4)cc3)cc2)cc1	10	7	nt	-1	23*	11
Cc1ccc(NC(=O)CCNS(=O)(=O)c2cc(Br)cnc2N)cc1Cl	4	-12	nt	2	30*	-9
C[C@H](NC(=O)[C@@H]1[C@@H](CO)[C@@H]2Cn3c(cccc3=O)[C@@H]2N1Cc1ccncc1)c1ccccc1	nt	nt	0	nt	nt	nt
COCC(=O)Nc1ccc2c(c1)OC[C@@H](C)N(Cc1cccnc1)C[C@@H](C)[C@@H](OC)CN(C)C2=O	nt	nt	0	nt	nt	nt
O=C(CSc1nnc(NC(=O)C2CC2)s1)Nc1cccc(F)c1	-2	-1	1	-7	14*	5
c1ccc(NC2=Nc3cccc4cccc2c34)cc1	1	-6	0	3	-17	6
CC(=O)C1=C(C)NC(SCC(=O)c2ccc(-c3ccccc3)cc2)=C(C#N)C1c1cccnc1 (stereo unspecified)	4	-14	nt	-14	nt	36*
COc1ccc(CC(=O)OCC(=O)Nc2ccc3c(c2)OCO3)cc1	3	1	43*	-4	-2	-2
C[C@@H]1CN([C@H](C)CO)C(=O)Cc2cc(NS(C)(=O)=O)ccc2O[C@@H]1CN(C)S(=O)(=O)c1ccc(Cl)cc1	nt	nt	0	nt	nt	nt
Cc1cc(NC(=O)/C=C/c2ccccc2Cl)n(-c2nc3ccccc3[nH]2)n1	-6	0	0	0	16*	6
CC(C)N1CCC(N2CCN(Cc3ccc(-c4ccccc4Cl)o3)CC2CCO)CC1 (stereo unspecified)	-5	-45	0	53*	-1	-15
C[C@H](CO)N1C[C@H](C)[C@H](CN(C)C(=O)c2ccc3c(c2)OCO3)Oc2cc(/C=C/c3ccccc3)ccc2S1(=O)=O	nt	nt	0	nt	nt	nt
CCOC(=O)c1c(NC(=O)CC2SC(N)=NC2=O)sc(C)c1C (stereo unspecified)	10	4	43*	-18	-2	4
O=S(=O)(N[C@H]1CC[C@@H](CCn2cc(-c3ccc(F)cc3)nn2)O[C@@H]1CO)c1ccccc1F	nt	nt	0	nt	nt	nt
O=C(C[C@H]1CC[C@@H]2[C@H](COC[C@@H](O)CN2S(=O)(=O)c2cccc(Cl)c2)O1)Nc1ccc(-c2ccccc2)cc1	nt	nt	1.3*	nt	nt	nt
COC(c1ccccc1)c1nnc(CCC(=O)N2CCN(Cc3cccs3)CC2)o1 (stereo unspecified)	-2	11	0	-34	-1	5
COCC(=O)Nc1ccc2c(c1)C(=O)N(C)[C@H]1CC[C@@H](CC(=O)NCCc3ccccc3)O[C@@H]1CO2	nt	nt	0	nt	nt	nt
O=C(Nc1cc(F)cc(F)c1)c1ccc(NCCCN2CCCCCC2)c([N+](=O)[O-])c1	6	-13	43*	36	1	-6
C/C(=N\NC(=O)c1ccc(NS(=O)(=O)c2cccs2)cc1)c1ccc(C(C)(C)C)cc1	-14	4	0	-3	15*	-1
Cc1cccc(NC(=O)C(=O)NCCCN2CCOCC2)c1	-11	-4	43*	1	-2	-5
Cc1ccc(C)c(SCC(=O)OC/C(O)=C(\C#N)c2nc3ccccc3[nH]2)c1	nt	18	0	-3	-1	nt
CCCN(C)C[C@H]1Oc2cc(-c3cccc(OC)c3)ccc2S(=O)(=O)N([C@H](C)CO)C[C@H]1C	nt	nt	0	nt	nt	nt
COc1ccc(C(=O)Nc2cc(-c3ccc(C)cc3)no2)cc1	nt	4	0	-11	11*	nt
SMILES	ZTA DNA inh	NS3 helicase inh	FGF22 binding	FID counter	NR3A LBD binder	EBNA-1 inh
CC(C)c1ccc(NS(=O)(=O)c2ccc(-n3cccn3)cc2)cc1	-8	-26	0	-18	2	-4
CC(C)CN1C(=O)c2ccc(NC(=O)c3cccs3)cc2C1=O	0	-1	nt	-1	3	5
Cc1ccc(S(=O)(=O)Nc2ccc3c(c2)C(=O)N([C@@H](C)CO)C[C@@H](C)[C@H](CN(C)CC2CCCCC2)O3)cc1	nt	nt	1	nt	nt	nt
COc1ccc(NC(=O)Nc2ccc3c(c2)C(=O)N([C@@H](C)CO)C[C@@H](C)[C@H](CN(C)S(=O)(=O)c2ccc(F)cc2)OCCCC[C@@H](C)O3)cc1	nt	nt	0	nt	nt	nt
COc1ccc(CCCc2n[nH]c(=S)o2)cc1C	-5	12	43*	-9	-1	-13
COc1ccccc1-c1cnn2c(NCc3ccccc3)cc(C)nc12	-15	-26	0	-19	10*	10
CNC(=O)C[C@H]1CC[C@@H]2[C@H](COc3ccc(NC(=O)Nc4ccc(Cl)cc4)cc3C(=O)N2C)O1	nt	nt	0	nt	nt	nt
COc1ccc(S(=O)(=O)Nc2ccc3c(c2)C(=O)N([C@@H](C)CO)C[C@@H](C)[C@@H](CN(C)C(=O)NC2CCCCC2)O3)cc1	nt	nt	0	nt	nt	nt
Cc1cc(/C=N/N2CCN(C)CC2)c(C)n1-c1ccccc1F	14	26	44*	5	-2	5
COc1ccc(-c2ccc3n(c2=O)C[C@@H]2[C@@H](CO)[C@H](C(=O)N4CCN(C)CC4)N[C@H]32)cc1	nt	nt	0	nt	nt	nt
CCNC(=O)C[C@H]1CC[C@H](NC(=O)C2CCOCC2)[C@H](CO)O1	nt	nt	0	nt	nt	nt
Cc1cc(NC(=O)c2cc(Cl)ccc2Cl)no1	11	-3	nt	-2	2	16
COc1ccc(C2NC(=O)CS2)cc1OC (stereo unspecified)	-7	4	nt	0	-1	-14
Cc1cccc(NC(=O)COC(=O)c2cccc3c2C(=O)c2ccccc2C3=O)c1C	9	1	nt	0	-13	10
CO[C@H]1CN(C)C(=O)c2ccc(NC(=O)C3CC3)cc2OC[C@@H](C)N(C(=O)C2CCOCC2)C[C@H]1C	nt	nt	0	nt	nt	nt
CC(C)C(C)NC(=O)CSc1nc2scc(-c3ccco3)c2c(=O)n1-c1ccccc1 (stereo unspecified)	6	3	nt	-4	-8	-17
O=C(NCC[C@H]1CC[C@@H](NS(=O)(=O)c2ccccc2)[C@@H](CO)O1)c1cc(Cl)cc(Cl)c1	nt	nt	0	nt	nt	nt
NC(=O)CSc1nnc(-c2ccc(S(=O)(=O)N3CCCC3)cc2)n1Cc1ccco1	-3	-4	0	-13	11*	-2
COc1ccc(NC(=O)Nc2ccc3nonc3c2)cc1	-7	-5	0	2	19*	-6
COc1ccc(S(=O)(=O)N(C)C[C@H]2OCCCC[C@H](C)Oc3ccc(NC(=O)CCCN(C)C)cc3C(=O)N([C@@H](C)CO)C[C@@H]2C)cc1	nt	nt	-1	nt	nt	nt
Cc1ncsc1CCOC(=O)c1ccc(N2CCOCC2)c([N+](=O)[O-])c1	5	-1	44*	-18	-1	15
C[C@@H]1CN([C@@H](C)CO)S(=O)(=O)c2ccc(-c3cncnc3)cc2O[C@H]1CN(C)C(=O)C1CCC1	nt	nt	0	nt	nt	nt
CCc1ccc2[nH]c3nc(N/N=C/c4cccc(O)c4)nnc3c2c1	11	-24	0	-1	18*	4
CN=C(Nc1cc(Cl)ccc1Cl)SC1CC(=O)N(c2ccc(C(=O)OC)cc2)C1=O (stereo unspecified)	-12	7	nt	-1	14*	-9
